# Tested on: SH-SY5Y
# Test: Cytotoxicity against human SH-SY5Y cells assessed as cell viability at 100 uM incubated for 24 to 72 hrs by MUH reagent based spectrophotometric analysis
# Type: functional
# Settings: time 24-72 hrs, read-out: Activity
# How it was run: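 SH-SY5Y in DMEM/10% FBS seeded 0.75 × 10⁴ cells/well, after 24 h treated with 0.1–100 μM for 24, 48 or 72 h. Washed, incubated with MUH 0.01 mg/mL in PBS 30 min at 37 °C in the dark; fluorescence ex 330/em 450 nm, normalized to untreated cells. IC50 by nonlinear regression, log(inhibitor) vs normalized response.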
compound,measurement,value
CC1=C(NCCCCNC(=O)CS)C(=O)c2ccccc2C1=O,viability at 100 µM,70%

# Reference: ChEMBL document CHEMBL5532752, “Integrating a quinone substructure into histone deacetylase inhibitors to cope with Alzheimer's disease and cancer” (RSC Med Chem, 2024)
